From paper PMC2702655 (Archives of biochemistry and biophysics, 2009)
Entries after “also recorded” stand apart in the source; their conditions may differ.

Tests used:
eNOS [1] = experiment: eNOS oxygenase activity, L-[3H]citrulline formation; assay type: biochemical, human; details: 50 nM eNOS, 1 μM calmodulin, 0.5 mM Ca2+, 10 μM L-arginine, 37 °C, 5 min, varied peptide concentrations
In short: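 Steady-state reaction in 25 mM Tris pH 7.5, 100 mM NaCl, 0.1 mM EGTA, 0.1 mM EDTA, 100 μM β-NADPH, 100 μM H4B and 1 μCi L-[3H]arginine tracer. Read-out was L-[3H]citrulline formed. Activity was normalized as percent of the rate without peptide. Mean ± standard deviation of triplicate experiments.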

CaM mutant B1234Q = experiment: Gel mobility-shift assay of peptide binding to CaM mutant B1234Q; set-up: species or system human; details: CaM:peptide ratio 1:10, 100 μM Ca2+
In short: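 Calmodulin mutant with Glu→Gln at all four Ca2+ sites ([…]), expressed in E. coli BL21(DE3) and purified by heat treatment at 70°C, ammonium sulfate fractionation and gel filtration. Test peptide and mutant were incubated at a 1:10 CaM:peptide ratio for 1 h in 20 mM Tris pH 7.5 with 100 μM Ca2+. Samples ran on 18% nondenaturing, non-reducing PAGE with 100 μM free Ca2+ in gel buffers, then Coomassie staining.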

eNOS [2] = experiment: Cytochrome c reductase activity of eNOS; assay type: biochemical, human; details: 10 μM peptide, with CaM
In short: (§1)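 Purified eNOS in Tris-HCl pH 7.5 with NaCl, 10% glycerol, NADPH and enzyme at 37 °C, with or without each peptide, and with or without CaM plus 100 μM CaCl2. Cytochrome c reduction used cytochrome c as electron acceptor. Ferricyanide reduction used the same mixture with ferricyanide in place of cytochrome c.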

eNOS [3] = experiment: Ferricyanide reduction by eNOS; assay type: biochemical, human; details: 10 μM peptide, with CaM
In short: as §1

CaM = experiment: Intrinsic tryptophan fluorescence of peptides with CaM; assay type: binding, human; details: 100 μM Ca2+; 5 μM peptide + 5 μM CaM, 20 mM Tris pH 7.5, excitation 290 nm
In short: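 Test peptides carry tryptophan. Each peptide (5 μM) was measured with or without 5 μM E. coli-expressed wild-type CaM in 20 mM Tris pH 7.5 containing 100 μM Ca2+, with 1 mM EGTA in place of Ca2+ as the low-Ca2+ condition. Intrinsic fluorescence was excited at 290 nm and emission scanned from 300 to 450 nm, 2-nm slits. Intensity and emission peak position were compared.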

Row | Substance | Effect on eNOS oxygenase activity (L-citrulline formation), in words (eNOS [1]) | Binding to B1234Q (disappearance of free B1234Q band) (CaM mutant B1234Q) | also measured
1 | PKFPRVKNWEVGSITYDTLS [Peptide E0] | did not interfere with eNOS catalytic activity |  | 
2 | RRPKRREIPL^1KVLV^5KAV^8LFACML^14M [Peptide M2] |  | able to bind B1234Q; also recorded: binds B1234Q with the highest affinity | 
3 | YNSSPRPEQHKSY^1KIRF^5NSI^8SCSDPL^14 [Peptide E3] | weak inhibition on citrulline formation |  | Inhibition of cytochrome c reduction (eNOS [2]): no effect on electron transfer within reductase domain; Inhibition of ferricyanide reduction (eNOS [3]): no effect on electron transfer within reductase domain
4 | TKQA^1WRNA^5PRC^8IG^10RIQW^14SNL [Peptide M1] |  | able to bind B1234Q | Increase in tryptophan fluorescence intensity induced by CaM (CaM): 2 fold
5 | VTSRIRTQSF^1SLQERQL^8RGAVPW^14 [Peptide E5] | did not interfere with eNOS catalytic activity |  | 
